Rpn11 inh – inhibitors of human proteasome Rpn11; O00487; inhibition, % at 20 µM; human 26S proteasome, Ub4-pepOG fluorescence polarization; 20S core pre-blocked with epoxomicin; 360,000 tested, 0.59% active; AID 588493;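 active = inhibition at 20 µM, scaled to each plate's controls, above about 33%, limit read from the data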
HNF4A DNA FP – change in binding of human HNF4 alpha to DNA. activity change, % at 10 µM. AID 1224865. 360,000 tested, 0.3% active. HNF4a-FITC DNA binding, fluorescence polarization, 1 h. P41235; in the data active = activity change above about 30%, passing the limit was not always enough
CSN deneddyl inh – inhibitors of human CSN-mediated cullin deneddylation; AID 651999; inhibition, % at 12.5 µM; Q92905; 360,000 tested, 0.38% active; Purified CSN, SCF-Nedd8-OG deneddylation, fluorescence polarization;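 active = pattern-corrected inhibition above about 35%, with an unprinted fluorescence ratio check between 0.5 and 1.5, limit read from the data, passing the limit was not always enough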
Target sequence (Q92905 whole entry, looked up, one chain of several): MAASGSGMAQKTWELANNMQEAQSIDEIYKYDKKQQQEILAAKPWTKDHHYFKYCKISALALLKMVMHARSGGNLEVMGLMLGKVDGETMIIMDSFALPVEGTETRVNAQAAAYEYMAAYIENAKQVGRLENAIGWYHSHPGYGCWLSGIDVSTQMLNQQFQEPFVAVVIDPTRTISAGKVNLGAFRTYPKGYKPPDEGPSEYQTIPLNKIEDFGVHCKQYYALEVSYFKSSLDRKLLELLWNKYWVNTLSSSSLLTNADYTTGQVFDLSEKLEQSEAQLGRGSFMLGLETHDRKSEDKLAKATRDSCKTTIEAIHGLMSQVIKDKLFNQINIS
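test system = HEK293T-derived human Csn5 enzyme | amount = 0.24 nM Csn5 enzyme, final concentration | medium = Tris/NaCl/DTT buffer, pH 7.5 | schedule = 90 min reaction at room temperature | signal = FP | evaluation = inhibition of Csn5 cleavage, % | compound dosing = single dose of 12.5 µM compound with 0.25% DMSO | probe or stimulus = 10 nM SCFSkp2-Nedd8OG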
SENP1 inh – inhibitors of human SENP1 SUMO protease catalytic domain. recombinant SENP1 catalytic domain, CyPet-SUMO1-YPet FRET cleavage. inhibition, % at 10 µM. AID 624204. 360,000 tested, 0.21% active. Q9P0U3;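 active = inhibition at least 30% at 10 µM, raw YFP signal under a set limit, fluorescence ratio 0.5 to 1.5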
Target sequence (Q9P0U3 419-644 limits assumed): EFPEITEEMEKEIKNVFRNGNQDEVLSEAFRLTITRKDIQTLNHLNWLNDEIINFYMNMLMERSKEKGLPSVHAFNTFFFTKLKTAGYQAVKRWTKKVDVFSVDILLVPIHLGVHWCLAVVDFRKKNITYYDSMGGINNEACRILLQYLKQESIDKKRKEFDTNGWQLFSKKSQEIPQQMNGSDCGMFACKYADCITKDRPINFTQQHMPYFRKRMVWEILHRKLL
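Controls: no-enzyme wells low, DMSO-plus-enzyme wells high control. Test system: human recombinant His6-tagged SENP1 catalytic domain enzyme. Reagent: SFCypet-SUMO1-SFYpet FRET protein substrate, 25 nM final. Doses: one dose per compound, 10 µM, 0.5% DMSO. Detection: FRET, CFP and YFP emission. Timing: 50 min reaction at room temperature.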
TPT1 inh – blocks Candida albicans tRNA 2'-phosphotransferase | recombinant caTPT1, FP RNA substrate dephosphorylation | inhibition, % at 5 µM | 300,000 tested, 0.81% active;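 active = inhibition above the mean of all tested compounds plus 3 SD, set per screening campaign, cut at about 24% in these data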
Rpn11 inh conf – Rpn11 inhibition confirmation, single concentration; shares compounds with Rpn11 inh; purified human 26S proteasome, Ub4-pepOG fluorescence polarization; proteasome pretreated with epoxomicin; inhibition, % at 20 µM; 1,900 tested, 29% active; AID 602318
MMP-2 inh – MMP-2 (human) inhibition counter-screen. inhibition, % at 20 µM. 1,900 tested, 4% active. recombinant MMP-2, FRET peptide cleavage fluorescence. shares compounds with Rpn11 inh;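 also: human MMP-2 activated beforehand with APMA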
Thrombin FP – thrombin (bovine) inhibition counter-screen | shares compounds with Rpn11 inh | bovine thrombin cleavage of Ub4-pepOG, fluorescence polarization | 1,900 tested, 13% active | inhibition, % at 20 µM;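 active = mean inhibition at least 40% at 20 µM, or signal 3 deviations below plate average, so some actives read negative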
Of the large screens only hits and unclear results are named; the others gave an inactive call (follow-up assays come after a bar, where shown). Rows were chosen to be rich in hits. Some 1.6% of all compounds tested hit in one or more screens of this group. Rule as the data show it, unless noted: active = inhibition above about 40%; inactive = the rest.

CCCC(=O)NC(c1ccco1)c1cc(Cl)c2cccnc2c1O (centres undefined)	Rpn11 inh 42 | Rpn11 inh conf inactive | MMP-2 inh inactive | Thrombin FP inactive
CC(=O)N1CCc2cc(S(=O)(=O)NCCC(=O)NCCc3ccc(Cl)cc3)ccc21	none
O=C(CN(C1CCCCC1)S(=O)(=O)c1ccccc1)N1CCCC1	Rpn11 inh 37 | Rpn11 inh conf inactive | MMP-2 inh inactive | Thrombin FP inactive
O=C(/C(=C(\[O-])c1ccccc1)[n+]1ccc2ccccc2c1)c1ccccc1	Rpn11 inh 43 | Rpn11 inh conf inactive | MMP-2 inh inactive | Thrombin FP inactive
CCCOc1cccc(C2C(C(=O)c3cc4ccccc4o3)=C(O)C(=O)N2c2cc(C)on2)c1 (centres undefined)	none
COc1cccc(C(=O)CN2C(=O)C(C)(C)Oc3ccc(C(=O)N4CCCCCC4)cc32)c1	Rpn11 inh 163.0 | Rpn11 inh conf inactive | MMP-2 inh inactive | Thrombin FP inactive
COc1ccc2cc(C#N)c(SCC(=O)Nc3nonc3C)nc2c1	none
O=C(CSc1nnc(-c2ccco2)o1)c1ccccc1	none
CC1CCCN(CC(=O)Nc2ccc(S(=O)(=O)N3CCCC3)cc2)C1 (centres undefined)	none
O=S(=O)(c1ccc(Cl)cc1)N1CCc2ccccc21	Rpn11 inh 42, HNF4A DNA FP 93, CSN deneddyl inh 54 | Rpn11 inh conf 147 | MMP-2 inh inactive | Thrombin FP 132
Cc1cc(C)n(CC(O)Cn2c3ccc(Br)cc3c3cc(Br)ccc32)c(=O)n1 (centres undefined)	none
CCCCC(CC)CNC(=O)C(=O)c1ccccc1NC(C)=O (centres undefined)	Rpn11 inh 41 | Rpn11 inh conf inactive | MMP-2 inh inactive | Thrombin FP inactive
COc1ccc(N=Cc2ccccc2O)cc1	none (no result: TPT1 inh)
COc1ccc(NC(=O)/C(C#N)=C\c2ccc(Br)o2)cc1	none
CC(C)(C)CN1C(=O)C(=O)NC[C@@H]1CC1CCCCC1	none (no result: Rpn11 inh, TPT1 inh)
Cc1ccc(S(=O)(=O)c2c(N)n(NC(=O)c3ccco3)c3nc4ccccc4nc23)cc1	Rpn11 inh 39 | Rpn11 inh conf inactive | MMP-2 inh inactive | Thrombin FP inactive
O=C(/C=C/c1cccs1)Nc1cccc(NC(=O)/C=C/c2cccs2)n1	Rpn11 inh 45 | Rpn11 inh conf 56 | MMP-2 inh inactive | Thrombin FP 41
O=C(N/N=C/c1ccncc1)c1cccc(NC(=O)c2ccc(Cl)cc2)c1	Rpn11 inh 73, CSN deneddyl inh 78 | Rpn11 inh conf 47 | MMP-2 inh inactive | Thrombin FP inactive
Cc1cc(Br)ccc1NC(=O)CN(C)C(=O)C1CCN(C(=O)c2ccc(Cl)cc2)CC1	none (no result: TPT1 inh)
COc1cc(/C=C2\SC(=O)N(CC(=O)Nc3ccc(C)cc3)C2=O)cc(Cl)c1OCC(=O)O	Rpn11 inh 87 | Rpn11 inh conf inactive | MMP-2 inh inactive | Thrombin FP inactive
Cc1ccc(N=Cc2c(O)c3ccccc3n(C)c2=O)cc1	none (no result: TPT1 inh)
O=C(NNc1ncnc2ccccc12)c1cccc(Cl)c1	Rpn11 inh 74 | Rpn11 inh conf 77 | MMP-2 inh inactive | Thrombin FP inactive
Oc1c(Cl)cc(Cl)c2cccnc12	Rpn11 inh 53.5 (no result: TPT1 inh) | Rpn11 inh conf inactive | MMP-2 inh inactive | Thrombin FP inactive
O=C(c1ccco1)N1CCCC(N2CCN(c3ccccc3F)CC2)C1 (centres undefined)	none
Nc1cc(=O)[nH]c(SCC(=O)N2N=C(c3ccc(Cl)cc3)CC2c2ccco2)n1 (centres undefined)	Rpn11 inh 43.9 | Rpn11 inh conf inactive | MMP-2 inh inactive | Thrombin FP inactive
Cc1ccc(NC(=O)COc2cccc(Oc3ccccc3)c2)cc1S(=O)(=O)N1CCOCC1	none (no result: TPT1 inh)
COc1ccccc1NC(=O)CSc1ccc(-c2ccccn2)nn1	none
COc1ccc(NS(=O)(=O)c2ccc(N3CCCC3)c(NC(=S)Nc3cccc(S(=O)(=O)N(C)C)c3)c2)cc1	none (no result: Rpn11 inh, HNF4A DNA FP, CSN deneddyl inh, SENP1 inh)
Cc1ccc(CNC(=O)c2nnn(CC(=O)Nc3cc(C)cc(C)c3)c2N)cc1	Rpn11 inh 58.4 | Rpn11 inh conf 50.5 | MMP-2 inh inactive | Thrombin FP inactive
S=C1SCN(CCc2ccccc2)CN1CCc1ccccc1	none (no result: TPT1 inh)
COc1cc(NC(=O)CN(C)S(=O)(=O)c2ccc(C)cc2)cc(OC)c1	Rpn11 inh 38 | Rpn11 inh conf inactive | MMP-2 inh inactive | Thrombin FP inactive
COc1ccccc1CNC(=O)CNC(=O)[C@@H]1Cc2ccccc2CN1	none
Cc1cc2ncn(/N=C/c3ccc([N+](=O)[O-])o3)c2cc1C	Rpn11 inh 49.7 | Rpn11 inh conf 50.3 | MMP-2 inh inactive | Thrombin FP inactive
O=c1[nH][nH]c(C(F)(F)F)c1C=NCc1cccs1	none
COc1ccc(/C=C2\SC(=S)N(CC(=O)Nc3nnc(C)s3)C2=O)cc1	Rpn11 inh 41 | Rpn11 inh conf inactive | MMP-2 inh inactive | Thrombin FP inactive
Cc1ccc(NC(=O)CN2C(=O)N/C(=C\c3ccco3)C2=O)cc1	Rpn11 inh 46 (no result: TPT1 inh) | Rpn11 inh conf inactive | MMP-2 inh inactive | Thrombin FP inactive
O=c1cc(-c2ccncc2)oc2c1ccc1ccccc12	none
O=C(O)c1ccc(C2Nc3ccccc3C(=O)N2Cc2ccccc2)cc1 (centres undefined)	none
Cc1cc(C(C)(C)C)cc(CN2CCN(S(=O)(=O)c3cccs3)CC2)c1O	none (no result: TPT1 inh)
CCC(=O)N(Cc1ccco1)c1nc(C(=O)Nc2ccc(Cl)cc2)c(C)s1	Rpn11 inh 44 | Rpn11 inh conf inactive | MMP-2 inh inactive | Thrombin FP inactive
Cc1ccc(Cl)c(OC(=O)Cn2cnc3c2c(=O)n(C)c(=O)n3C)c1	none
CN(C)c1ccc(N=Cc2nc(-c3ccccc3)oc2OC(=O)c2ccccc2)cc1	Rpn11 inh 48.2 | Rpn11 inh conf 48.6 | MMP-2 inh inactive | Thrombin FP active
COc1ccc(NS(=O)(=O)c2ccc3c(c2)CCN3C(=O)CCC(=O)O)cc1OC	none
CCOC(=O)C1CCN(S(=O)(=O)c2ccc(Cl)cc2)CC1	none

Assay outcomes (PubChem)
